Assay results from ChEMBL document CHEMBL4732220, “Design, synthesis and biological evaluation of mono- and bisquinoline methanamine derivatives as potential antiplasmodial agents” (Bioorg Med Chem Lett, 2021).
pIC50: −log10 of the molar value.

Assays:
[1] = Cytotoxicity against human HeLa cells assessed as cell viability at 20 uM relative to control; assay type: cell-based; conditions: read-out: Activity
Summary of the method: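 Mammalian HeLa cells incubated with test compound at a single 20 µM concentration. Read-out is the percentage of viable cells remaining after incubation.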

[2] = test system: Plasmodium falciparum; experiment: Antiplasmodial activity against chloroquine-sensitive Plasmodium falciparum 3D7 assessed as parasite growth inhibition; assay type: functional, organism-based
Summary of the method: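 In vitro growth inhibition of P. falciparum 3D7. IC50 reported in µM, with 20 µM as the highest concentration tested.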

[3] = test system: Plasmodium falciparum; experiment: Antimalarial activity against synchronized ring stage chloroquine-sensitive Plasmodium falciparum assessed as parasite growth inhibition incubated for 48 hrs in presence of 10% human plasma by hypoxanthine assay; assay type: functional, organism-based

SMILES	viability at 20 µM [1]	pIC50 [2]	pIC50 [3]
COc1nc2cc(C)cc(C)c2cc1CNCc1ccncc1	60.7%	4.92	–
COc1ccc2nc(Cl)c(CN(Cc3cccs3)Cc3cc4cc(C)ccc4nc3OC)cc2c1	103%	4.87	–
Cc1ccc2nc(Cl)c(CN(Cc3cccnc3)Cc3cc4c(C)cc(C)cc4nc3Cl)cc2c1	80.3%	5.12	–
COc1nc2ccccc2cc1CN(Cc1cccnc1)Cc1cc2cc(C)ccc2nc1Cl	98.3%	5.01	–
COc1ccc2nc(OC)c(CNCc3cccs3)cc2c1	93.2%	< 4.70	–
COc1nc2cc(C)cc(C)c2cc1CN(Cc1cccs1)Cc1cc2cc(C)ccc2nc1Cl	86%	< 4.70	–
Fc1ccc2nc(Cl)c(CN(Cc3ccccn3)Cc3cc4cc(F)ccc4nc3Cl)cc2c1	98.7%	5.01	–
COc1ccc2nc(OC)c(CN(Cc3cccs3)Cc3cc4cc(C)ccc4nc3Cl)cc2c1	99.2%	6.03	–
COc1nc2ccccc2cc1CN(Cc1ccccn1)Cc1cc2ccccc2nc1OC	89%	5.46	–
COc1nc2ccccc2cc1CNCc1ccccn1	44.3%	5.85	–
COc1nc2ccc(F)cc2cc1CN(Cc1cccs1)Cc1cc2cc(C)ccc2nc1Cl	95.2%	4.95	–
COc1nc2ccc(F)cc2cc1CNCc1cccnc1	97.2%	4.75	–
COc1nc2ccc(Cl)cc2cc1CNCc1cccnc1	100%	4.77	–
COc1nc2cc(C)cc(C)c2cc1CN(Cc1cccnc1)Cc1cc2cc(C)ccc2nc1Cl	77.6%	4.91	–
COc1nc2ccccc2cc1CNCc1ccncc1	69.9%	5.68	–
COc1nc2ccc(C)cc2cc1CN(Cc1cccs1)Cc1cc2cc(C)ccc2nc1Cl	87.9%	4.90	–
COc1nc2ccccc2cc1CN(Cc1ccco1)Cc1cc2cc(C)ccc2nc1Cl	84.4%	4.89	–
COc1nc2cc(C)cc(C)c2cc1CN(Cc1ccccn1)Cc1cc2c(C)cc(C)cc2nc1OC	90.1%	5.55	–
COc1nc2ccc(F)cc2cc1CNCc1cccs1	93.5%	< 4.70	–
COc1nc2ccc(C)cc2cc1CN(Cc1ccccn1)Cc1cc2cc(C)ccc2nc1OC	93.3%	< 4.70	–
Clc1nc2ccccc2cc1CNCc1ccncc1	73.7%	5.64	–

SMILES	viability at 20 µM [1]	pIC50 [2]	pIC50 [3]
COc1nc2ccccc2cc1CNCc1ccco1	88.9%	< 4.70	–
COc1ccc2nc(Cl)c(CN(Cc3cccs3)Cc3cc4c(C)cc(C)cc4nc3OC)cc2c1	85.4%	< 4.70	–
COc1nc2ccc(C)cc2cc1CNCc1cccnc1	99.5%	4.87	–
Cc1ccc2nc(Cl)c(CN(Cc3ccccn3)Cc3cc4cc(C)ccc4nc3Cl)cc2c1	93%	< 4.70	–
Clc1nc2ccccc2cc1CNCc1ccccn1	65.6%	< 4.70	–
COc1nc2ccc(C)cc2cc1CNCc1cccs1	99.7%	< 4.70	–
COc1nc2cc(C)cc(C)c2cc1CNCc1ccccn1	56.7%	6.64	–
COc1nc2ccccc2cc1CNCc1cccnc1	89.9%	4.87	–
Clc1ccc2nc(Cl)c(CN(c3ccccc3)c3nnc(-c4ccccc4)o3)cc2c1	–	–	7.05
COc1ccc2nc(OC)c(CNCc3cccnc3)cc2c1	100%	4.89	–
COc1nc2cc(C)cc(C)c2cc1CNCc1cccnc1	76.7%	< 4.70	–
COc1nc2ccc(F)cc2cc1CN(Cc1cccnc1)Cc1cc2cc(C)ccc2nc1Cl	92.6%	5.02	–
Oc1ccc2nc(Cl)c(CN(Cc3ccccn3)Cc3cc4cc(O)ccc4nc3Cl)cc2c1	88.8%	5.60	–
COc1nc2ccccc2cc1CNCc1cccs1	89.9%	< 4.70	–
COc1nc2ccccc2cc1CN(Cc1ccccn1)Cc1cc2ccccc2nc1Cl	89.9%	< 4.70	–
Cc1cc(C)c2cc(CNCc3cccnc3)c(Cl)nc2c1	77.2%	< 4.70	–
COc1ccc2nc(OC)c(CN(Cc3ccccn3)Cc3cc4cc(OC)ccc4nc3OC)cc2c1	79.5%	5.47	–
Clc1nc2ccccc2cc1CN(Cc1ccccn1)Cc1cc2ccccc2nc1Cl	90.6%	< 4.70	–
COc1nc2cc(C)cc(C)c2cc1CNCc1cccs1	87.5%	< 4.70	–
COc1ccc2nc(Cl)c(CN(Cc3ccccn3)Cc3cc4cc(OC)ccc4nc3Cl)cc2c1	83.8%	< 4.70	–
C=C[C@H]1CN2CC[C@H]1C[C@H]2[C@H](O)c1ccnc2ccc(OC)cc12 [QUININE]	–	–	6.08
